The target of test [1] is T1, Angiotensin-converting enzyme (Rattus norvegicus) (UniProt P47820).
T1 sequence (whole entry): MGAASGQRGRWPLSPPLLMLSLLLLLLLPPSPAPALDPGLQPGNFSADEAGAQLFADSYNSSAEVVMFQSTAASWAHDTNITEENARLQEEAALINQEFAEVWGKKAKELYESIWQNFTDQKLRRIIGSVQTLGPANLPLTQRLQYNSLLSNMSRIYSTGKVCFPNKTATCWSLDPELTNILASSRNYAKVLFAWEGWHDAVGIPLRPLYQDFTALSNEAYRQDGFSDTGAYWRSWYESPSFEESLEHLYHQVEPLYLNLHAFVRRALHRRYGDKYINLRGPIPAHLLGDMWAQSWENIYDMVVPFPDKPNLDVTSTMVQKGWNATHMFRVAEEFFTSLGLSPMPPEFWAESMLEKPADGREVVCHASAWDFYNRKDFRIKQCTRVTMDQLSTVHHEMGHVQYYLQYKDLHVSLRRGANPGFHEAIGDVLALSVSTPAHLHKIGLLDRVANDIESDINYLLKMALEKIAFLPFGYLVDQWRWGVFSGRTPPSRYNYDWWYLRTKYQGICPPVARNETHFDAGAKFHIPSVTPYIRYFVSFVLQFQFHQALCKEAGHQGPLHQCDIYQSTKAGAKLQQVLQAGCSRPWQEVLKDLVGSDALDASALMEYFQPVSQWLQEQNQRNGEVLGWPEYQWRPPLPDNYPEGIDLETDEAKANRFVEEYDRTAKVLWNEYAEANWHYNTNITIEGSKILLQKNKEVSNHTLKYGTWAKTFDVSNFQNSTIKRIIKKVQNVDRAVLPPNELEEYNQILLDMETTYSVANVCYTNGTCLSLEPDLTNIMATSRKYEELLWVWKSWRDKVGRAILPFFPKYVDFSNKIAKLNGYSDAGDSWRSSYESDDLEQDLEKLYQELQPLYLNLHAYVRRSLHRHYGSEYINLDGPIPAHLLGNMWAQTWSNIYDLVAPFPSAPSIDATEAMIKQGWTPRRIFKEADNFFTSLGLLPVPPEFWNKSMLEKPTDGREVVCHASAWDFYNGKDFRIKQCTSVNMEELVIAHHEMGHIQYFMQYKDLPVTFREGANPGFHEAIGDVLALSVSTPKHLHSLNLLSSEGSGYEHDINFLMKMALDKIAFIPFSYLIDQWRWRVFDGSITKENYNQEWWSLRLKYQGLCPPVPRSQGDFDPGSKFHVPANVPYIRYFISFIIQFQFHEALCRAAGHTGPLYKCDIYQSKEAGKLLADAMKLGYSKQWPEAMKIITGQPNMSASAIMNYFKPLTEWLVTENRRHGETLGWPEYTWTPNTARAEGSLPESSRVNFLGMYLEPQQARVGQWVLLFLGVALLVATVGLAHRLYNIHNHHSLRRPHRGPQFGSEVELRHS
Nature of the test: Compound was tested for plasma inhibition of Angiotensin I converting enzyme activity in the conscious rat. Expressed as Inhibition of AI pressor response at 2 hr at a dose of 14.1 mg/kg po. It is filed as organism-based. The arrangement: dose 14.1 mg/kg. Put shortly: (§1)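 Male conscious normotensive Sprague-Dawley rats (275-390 g), given femoral arterial and venous catheters under methohexital sodium (75 mg/kg ip) anesthesia. Next day, pressor responses to three angiotensin-I challenges (300 ng/kg iv) recorded by direct arterial pressure. Compound then dosed orally, and AI challenge repeated at set times. Each post-dose response compared with the mean of the three baseline responses, giving % inhibition.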

The target of test [2] is T1, Angiotensin-converting enzyme (Rattus norvegicus). Nature of the test: Compound was tested for plasma inhibition of Angiotensin I converting enzyme activity in the conscious rat. Expressed as Inhibition of AI pressor response at 1 hr at a dose of 14.1 mg/kg po. The format is organism-based. The arrangement: dose 14.1 mg/kg. In a few lines: as §1
The target is the same in test [3]. Nature of the test: Compound was tested for plasma inhibition of Angiotensin I converting enzyme activity in the conscious rat. Expressed as Inhibition of AI pressor response at 4 hr at a dose of 13.3 mg/kg po. The arrangement: dose 13.3 mg/kg. The format is organism-based. Put shortly: (§2)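 Male conscious normotensive Sprague-Dawley rats (275-390 g), prepared under methohexital sodium (75 mg/kg ip) with femoral arterial and venous catheters. The next day, pressor responses to three angiotensin-I challenges (300 ng/kg iv) were recorded. Compound was then given orally and angiotensin-I challenges were repeated at set times. Percent inhibition is relative to the mean of the three baseline responses.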

The target is the same in test [4]. Kind of test: Compound was tested for plasma inhibition of Angiotensin I converting enzyme activity in the conscious rat. Expressed as Inhibition of AI pressor response at 6 hr at a dose of 13.3 mg/kg po. Also noted: dose 13.3 mg/kg. The format is organism-based. In a few lines: as §2
Test [5] has the same target. Nature of the test: Compound was tested for plasma inhibition of Angiotensin I converting enzyme activity in the conscious rat. Expressed as Inhibition of AI pressor response at 1 hr at a dose of 13.3 mg/kg po. It is filed as organism-based. Also noted: dose 13.3 mg/kg. In a few lines:
as §1

Test [6] has the same target. Nature of the test: Compound was tested for plasma inhibition of Angiotensin I converting enzyme activity in the conscious rat. Expressed as Inhibition of AI pressor response at 2 hr at a dose of 13.3 mg/kg po. It is filed as organism-based. Also noted: dose 13.3 mg/kg. In a few lines: as §1
The target is the same in test [7]. Kind of test: Compound was tested for plasma inhibition of Angiotensin I converting enzyme activity in the conscious rat. Expressed as Inhibition of AI pressor response at 4 hr at a dose of 13.8 mg/kg po. It is filed as organism-based. The arrangement: dose 13.8 mg/kg. Put shortly: as §2
Test [8] shares this target. Kind of test: Compound was tested for plasma inhibition of Angiotensin I converting enzyme activity in the conscious rat. Expressed as Inhibition of AI pressor response at 6 hr at a dose of 13.8 mg/kg po. It is filed as organism-based. The arrangement: dose 13.8 mg/kg. In a few lines:
as §2

The target is the same in test [9]. Nature of the test: Compound was tested for plasma inhibition of Angiotensin I converting enzyme activity in the conscious rat. Expressed as Inhibition of AI pressor response at 2 hr at a dose of 13.8 mg/kg po. Also noted: dose 13.8 mg/kg. It is filed as organism-based. Put shortly:
as §1

For test [10] the target is unchanged. Kind of test: Compound was tested for plasma inhibition of Angiotensin I converting enzyme activity in the conscious rat. Expressed as Inhibition of AI pressor response at 1 hr at a dose of 13.8 mg/kg po. Also noted: dose 13.8 mg/kg. The format is organism-based. Put shortly: as §1
Test [11] has the same target. Nature of the test: Compound was tested for plasma inhibition of Angiotensin I converting enzyme activity in the conscious rat. Expressed as Inhibition of AI pressor response at 2 hr at a dose of 12.8 mg/kg po. It is filed as organism-based. The arrangement: dose 12.8 mg/kg. Put shortly: as §1
Test [12] shares this target. Kind of test: Compound was tested for plasma inhibition of Angiotensin I converting enzymeb activity in the conscious rat. Expressed as Inhibition of AI pressor response at 4 hr at a dose of 12.8 mg/kg po. It is filed as organism-based. The arrangement: dose 12.8 mg/kg. In a few lines: as §2
For test [13] the target is unchanged. Nature of the test: Compound was tested for plasma inhibition of Angiotensin I converting enzyme activity in the conscious rat. Expressed as Inhibition of AI pressor response at 1 hr at a dose of 12.8 mg/kg po. The format is organism-based. Also noted: dose 12.8 mg/kg. Put shortly: as §1
Test [14] has the same target. Nature of the test: Compound was tested for plasma inhibition of Angiotensin I converting enzyme activity in the conscious rat. Expressed as Inhibition of AI pressor response at 6 hr at a dose of 12.8 mg/kg po. The arrangement: dose 12.8 mg/kg. It is filed as organism-based. In a few lines:
as §2

In test [15] the test system is Rattus norvegicus. Nature of the test: Plasma ANF Concentration in the Conscious Rat at a dose of 14.3(po)mg/kg at 2 h. It is filed as functional. Put shortly: (§3)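 Male Sprague-Dawley rats (275-390 g), catheterized in femoral artery and vein under ketamine (150 mg/kg)/acepromazine, tethered and recovered 24 h, studied conscious. Continuous iv rat ANF(99-126) infusion at 450 ng/kg/min for 5 h; baseline blood at 60 min, then oral dosing, sampling at 30-240 min.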

Test [16] concerns the target T1, Angiotensin-converting enzyme (Rattus norvegicus). Kind of test: Compound was tested for plasma inhibition of Angiotensin I converting enzyme activity in the conscious rat. Expressed as Inhibition of AI pressor response at 6 hr at a dose of 14.3 mg/kg po. It is filed as organism-based. The arrangement: dose 14.3 mg/kg. Put shortly:
as §2

The test system of test [17] is Rattus norvegicus. Nature of the test: Plasma ANF Concentration in the Conscious Rat at a dose of 14.3(po)mg/kg at 0.5 h. It is filed as functional. In a few lines:
as §3

Test [18] has as its target T1, Angiotensin-converting enzyme (Rattus norvegicus). Kind of test: Compound was tested for plasma inhibition of Angiotensin I converting enzyme activity in the conscious rat. Expressed as Inhibition of AI pressor response at 2 hr at a dose of 14.3 mg/kg po. It is filed as organism-based. The arrangement: dose 14.3 mg/kg. In a few lines:
as §1

Test [19] shares this target. Kind of test: Compound was tested for plasma inhibition of Angiotensin I converting enzyme activity in the conscious rat. Expressed as Inhibition of AI pressor response at 1 hr at a dose of 14.3 mg/kg po. Also noted: dose 14.3 mg/kg. It is filed as organism-based. In a few lines: as §1
Test [20] relates to Rattus norvegicus. Nature of the test: Plasma ANF Concentration in the Conscious Rat at a dose of 14.3(po)mg/kg at 1 h. It is filed as functional. In a few lines: as §3
Test [21] has as its system Rattus norvegicus. Kind of test: Plasma ANF Concentration in the Conscious Rat at a dose of 14.3(po)mg/kg at 4 h. The format is functional. In a few lines: as §3
Test [22] addresses T1, Angiotensin-converting enzyme (Rattus norvegicus). Nature of the test: Compound was tested for plasma inhibition of Angiotensin I converting enzyme activity in the conscious rat. Expressed as Inhibition of AI pressor response at 4 hr at a dose of 14.3 mg/kg po. It is filed as organism-based. Also noted: dose 14.3 mg/kg. Put shortly:
as §2

In the case of `CCCCOC(=O)[C@H](Cc1ccc(O)cc1)NC(=O)C1(NC(=O)[C@H](SC(=O)C2CCCCC2)C(C)C)CCCC1`, the inhibition in [1] was 8%; in test [2] it was -3%.

Consider `CCOC(=O)[C@H](Cc1ccc(O)cc1)NC(=O)C1(NC(=O)[C@H](SC(=O)c2ccccn2)C(C)C)CCCC1`, for which the inhibition in [3] came out at 8%; in [4], 12%; in [5], 10%; in [6] it was 11%.

For `CCOC(=O)[C@H](Cc1ccc(O)cc1)NC(=O)C1(NC(=O)[C@H](SC(=O)CN2CCOCC2)C(C)C)CCCC1`, the inhibition in test [7] worked out at 40%; in test [8] it was 28%; in test [9] it was 60%; in [10], 54%.

As for `CCCCOC(=O)[C@H](Cc1ccc(O)cc1)NC(=O)C1(NC(=O)[C@H](SC(=O)CC)C(C)C)CCCC1`, the inhibition was 71% in [11], 56% in test [12], 47% in test [13] and 39% in [14].

Take `CCOC(=O)[C@H](Cc1ccc(OC(=O)c2ccncc2)cc1)NC(=O)C1(NC(=O)[C@H](SC(C)=O)C(C)C)CCCC1`: the Control with Rattus norvegicus [15] was found to be 183%; with Rattus norvegicus [17], 165%; in the test on Rattus norvegicus [20], 193%; in the test on Rattus norvegicus [21] it was 159%. Also, the inhibition in [16] is 55%; in [18] it was 75%; in [19], 79%; in test [22], 70%.

Source of the values: ChEMBL document CHEMBL1129264, “Mercaptoacyl dipeptides as orally active dual inhibitors of angiotensin-converting enzyme and neutral endopeptidase” (1996).
